In general, EC50 refers to the concentration giving half of the maximal effect. As usually defined, the CC50 is the concentration at which the toxic effect on the cells reaches its halfway point.

From ChEMBL document CHEMBL1806391, “Synthesis and biological evaluation of novel 5-alkyl-2-arylthio-6-((3,4-dihydroquinolin-1(2H)-yl)methyl)pyrimidin-4(3H)-ones as potent non-nucleoside HIV-1 reverse transcriptase inhibitors” (Bioorg Med Chem, 2011) come the findings set out here.

Series [1] concerns Human immunodeficiency virus 2. The series is described as follows: Antiviral activity against wild type Human immunodeficiency virus 2 ROD infected in human MT4 cells assessed as protection against virus-induced cytotoxicity after 5 days by MTT assay. The class given is functional, organism-based. As to conditions: Human immunodeficiency virus 2, ISOLATE ROD, MT4, 120 h. The procedure, abridged: (§1)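 MT-4 cells, spun 5 min at 1000 rpm, were resuspended at 6 × 10⁵ cells/mL and infected with HIV-1 IIIB or HIV-2 ROD. Compounds were added at the start in serial fivefold dilutions, in triplicate wells. Viability was read by MTT reduction at 540 and 690 nm five days post-infection. EC₅₀ is the concentration giving 50% protection from viral cytopathic effect, using the median OD of three wells.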
In general terms: Tetrazolium assays rely on reduction of a dye to a coloured formazan, in cell work by metabolically active cells.

Series [2] is described as follows: Selectivity index, ratio of CC50 for human MT4 cells to EC50 for wild type Human immunodeficieny virus 1 3B infected in human MT4 cells. The class given is toxicity, cell-based. The note with it: read-out: Ratio CC50/EC50. A digest of the protocol: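 SI is CC₅₀ in mock-infected MT-4 cells divided by EC₅₀ against HIV-1 IIIB, both from 5-day MTT assays in triplicate wells.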

The subject of series [3] is Human immunodeficiency virus 1. Description: Antiviral activity against wild type Human immunodeficiency virus 1 3B infected in human MT4 cells assessed as protection against virus-induced cytotoxicity after 5 days by MTT assay. The note with it: MT4, 120 h. The format is functional, organism-based. The procedure, abridged:
as §1

Series [4] in a line: Cytotoxic activity against human MT4 cells assessed as viability of mock-infected cells after 5 days by MTT assay. The format is cell-based. The procedure, abridged:
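Mock-infected, exponentially growing MT-4 cells (6 × 10⁵ cells/mL) were exposed to serial fivefold compound dilutions in triplicate wells. After 5 days, viability was read by MTT formazan absorbance at 540 and 690 nm. CC₅₀ is the concentration that lowered OD540 of the mock-infected control by 50%, using the median OD of three wells.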

Series [5] has as its system Human immunodeficiency virus 2. Description: Antiviral activity against Human immunodeficiency virus 2 ROD infected in human MT4 cells assessed as inhibition of viral replication. The class given is functional, organism-based. The note with it: ISOLATE ROD. A digest of the protocol: as §1

Calls of active or inactive are those of the source. No cut-off for these calls is given here.

For the molecule `O=C(CSc1nc(CN2CCCc3ccccc32)cc(=O)[nH]1)c1ccc([N+](=O)[O-])cc1`, the EC50 in series [1] and in series [3] was above 209 µM each time. For the same molecule, the selectivity ratio in series [2] was below 1. In addition, the half-maximal cytotoxic concentration (CC50) at 120 h in series [4] is 209 µM. Besides, the inhibition result in series [5] is “inactive”.
On to `CC(C)Nc1cccnc1N1CCN(C(=O)c2cc3cc(NS(C)(=O)=O)ccc3[nH]2)CC1` [DELAVIRDINE], for which the selectivity ratio in series [2] was above 12. Besides, in series [4], the CC50 at 120 h was above 3.83 µM.
In the case of `Cc1c(CN2CCCc3ccccc32)nc(SCC(=O)c2ccccc2)[nH]c1=O`, the EC50 is above 12.2 µM in series [1] and 0.39 µM in series [3]. For the same molecule, in series [2], the selectivity ratio is 31. Besides, in series [4], the cytotoxic concentration (CC50) at 120 h amounted to 12.2 µM. Further, the inhibition result in series [5] is “inactive”.
For `Cc1c(CN2CCCc3ccccc32)nc(SCC(=O)c2ccc([N+](=O)[O-])cc2)[nH]c1=O` the same measures were above 23.7 µM, at least 3.13 µM, at most 8, 23.7 µM and “inactive”.
On the same counts, the results for `O=C(CSc1nc(CN2CCCc3ccccc32)cc(=O)[nH]1)c1ccc(F)cc1` are above 136 µM, 29.6 µM, 5, 136 µM and “inactive”.
Take `Cc1ccc(CSc2nc(CN3CCCc4ccccc43)c(C)c(=O)[nH]2)cc1`: the 50% effective concentration (EC50) in series [1] was above 86.2 µM; in series [3], at least 86.2 µM. Further, the selectivity ratio in series [2] is at most 1. In series [4], the 50% cytotoxic concentration (CC50) at 120 h is at least 86.2 µM. Also, the inhibition entry in series [5] is “inactive”.
Consider `CCc1c(CN2CCCc3ccccc32)nc(SCc2ccc(F)cc2)[nH]c1=O`, for which the EC50 in series [1] and in series [3] was above 133 µM throughout. Moreover, the selectivity ratio in series [2] was below 1. Moreover, the cytotoxic concentration (CC50) at 120 h in series [4] is 133 µM. The inhibition result in series [5] is “inactive”.
For `Cc1c(CN2CCCc3ccccc32)nc(SCC(=O)c2ccc(F)cc2)[nH]c1=O`, the concentration giving a half-maximal response (EC50) is above 15.4 µM in series [1] and 0.46 µM in series [3]. Also, the selectivity ratio in series [2] is 34. Also, the CC50 at 120 h in series [4] came out at 15.4 µM. For the same molecule, in series [5], the inhibition result is “inactive”.
On the same counts, the results for `CCc1c(CN2CCCc3ccccc32)nc(SCC(=O)c2ccc(F)cc2)[nH]c1=O` are above 156 µM, 0.57 µM, 273, 156 µM and “inactive”.
Turning to `Cc1ccnc2c1NC(=O)c1cccnc1N2C1CC1` [NEVIRAPINE], the CC50 at 120 h in series [4] was above 15 µM.
Take `O=C(CSc1nc(CN2CCCc3ccccc32)cc(=O)[nH]1)c1ccccc1`: the results for the EC50 in series [1] and in series [3] were above 153 µM and 24.6 µM, respectively. In addition, the selectivity ratio in series [2] is 6. In addition, in series [4], the CC50 at 120 h worked out at 153 µM. The inhibition entry in series [5] is “inactive”.
For `N#Cc1ccc(C(=O)CSc2nc(CN3CCCc4ccccc43)cc(=O)[nH]2)cc1` the same measures were above 197 µM, above 197 µM, above 1, above 197 µM and “inactive”.
In the case of `Cc1c(CN2CCCc3ccccc32)nc(SCC(=O)c2ccc(C#N)cc2)[nH]c1=O`, the 50% effective concentration (EC50) in series [1] was above 44.5 µM; in series [3], 7.35 µM. Moreover, the selectivity ratio in series [2] came out at 6. Also, the half-maximal cytotoxic concentration (CC50) at 120 h in series [4] came to 44.5 µM. Besides, the inhibition result in series [5] was “inactive”.
`CCc1c(CN2CCCc3ccccc32)nc(SCC(=O)c2ccc(C)cc2)[nH]c1=O`: the values for the half-maximal effective concentration (EC50) in series [1] and in series [3] were above 288 µM and 1.06 µM, respectively. The selectivity ratio in series [2] was 271. For the same molecule, the half-maximal cytotoxic concentration (CC50) at 120 h in series [4] is 288 µM. Also, in series [5], the inhibition result is “inactive”.
Consider `COc1ccc(CSc2nc(CN3CCCc4ccccc43)cc(=O)[nH]2)cc1`, for which the half-maximal effective concentration (EC50) in series [1] was above 181 µM; in series [3], 25.1 µM. In series [2], the selectivity ratio came to 7. In series [4], the CC50 at 120 h worked out at 181 µM. Moreover, in series [5], the inhibition result is “inactive”.
For `CCc1c(CN2CCCc3ccccc32)nc(SCC(=O)c2ccc(C#N)cc2)[nH]c1=O` the same measures were above 115 µM, 1.06 µM, 109, 115 µM and “inactive”.
On the same counts, the results for `COc1ccc(CSc2nc(CN3CCCc4ccccc43)c(C)c(=O)[nH]2)cc1` are above 59.6 µM, 0.64 µM, 93, 59.6 µM and “inactive”.
On the same counts, the results for `CCc1c(CN2CCCc3ccccc32)nc(SCc2ccc([N+](=O)[O-])cc2)[nH]c1=O` are above 195 µM, 1.03 µM, 188, 195 µM and “inactive”.
Consider `Cc1cn([C@H]2C[C@H](N=[N+]=[N-])[C@@H](CO)O2)c(=O)[nH]c1=O` [ZIDOVUDINE], for which the selectivity ratio in series [2] was above 6190. Besides, in series [4], the CC50 at 120 h was above 93.5 µM.
For the molecule `Cc1c(CN2CCCc3ccccc32)nc(SCc2ccc(C#N)cc2)[nH]c1=O`, the EC50 in series [1] was above 13 µM; in series [3], 1.78 µM. Also, the selectivity ratio in series [2] was determined as 7. For the same molecule, the CC50 at 120 h in series [4] is 13 µM. Also, in series [5], the inhibition result was “inactive”.
On the same counts, the results for `CCc1c(CN2CCCc3ccccc32)nc(SCc2ccc(Cl)cc2)[nH]c1=O` are above 135 µM, at least 5.42 µM, at most 25, 135 µM and “inactive”.
On the same counts, the results for `O=c1cc(CN2CCCc3ccccc32)nc(SCc2ccc(Cl)cc2)[nH]1` are above 53.6 µM, above 53.6 µM, below 1, above 53.6 µM and “inactive”.
As to `CCc1c(CN2CCCc3ccccc32)nc(SCc2ccc(C#N)cc2)[nH]c1=O`, the half-maximal effective concentration (EC50) in series [1] was above 59.7 µM; in series [3], 0.48 µM. The selectivity ratio in series [2] is 125. Moreover, in series [4], the CC50 at 120 h turned out to be 59.7 µM. The inhibition result in series [5] was “inactive”.
On the same counts, the results for `CCc1c(CN2CCCc3ccccc32)nc(SCC(=O)c2ccc(OC)cc2)[nH]c1=O` are above 61.8 µM, 0.38 µM, 164, 61.8 µM and “inactive”.
Consider `Cc1ccc(C(=O)CSc2nc(CN3CCCc4ccccc43)c(C)c(=O)[nH]2)cc1`, for which the EC50 is above 62.4 µM in series [1] and 1.95 µM in series [3]. For the same molecule, the selectivity ratio in series [2] came to 32. Besides, in series [4], the cytotoxic concentration (CC50) at 120 h came to 62.4 µM. For the same molecule, the inhibition result in series [5] was “inactive”.
On the same counts, the results for `O=c1cc(CN2CCCc3ccccc32)nc(SCc2ccc([N+](=O)[O-])cc2)[nH]1` are above 73.9 µM, at least 49.5 µM, at most 2, 73.9 µM and “inactive”.
On the same counts, the results for `Cc1c(CN2CCCc3ccccc32)nc(SCc2ccc([N+](=O)[O-])cc2)[nH]c1=O` are above 76.9 µM, 1.88 µM, 41, 76.9 µM and “inactive”.
On to `Cc1c(CN2CCCc3ccccc32)nc(SCC(=O)c2ccc(Cl)cc2)[nH]c1=O`, for which the EC50 in series [1] is above 42.1 µM; in series [3], 2.16 µM. Moreover, the selectivity ratio in series [2] was determined as 19. In series [4], the CC50 at 120 h stood at 42.1 µM. Further, the inhibition entry in series [5] was “inactive”.
On the same counts, the results for `Cc1ccc(C(=O)CSc2nc(CN3CCCc4ccccc43)cc(=O)[nH]2)cc1` are above 156 µM, 28 µM, 6, 156 µM and “inactive”.
Turning to `O=c1cc(CN2CCCc3ccccc32)nc(SCc2ccc(F)cc2)[nH]1`, the EC50 in series [1] is above 182 µM; in series [3], 29.7 µM. Also, the selectivity ratio in series [2] worked out at 6. In addition, the CC50 at 120 h in series [4] is 182 µM. The inhibition entry in series [5] was “inactive”.
On the same counts, the results for `CCc1c(CN2CCCc3ccccc32)nc(SCc2ccc(OC)cc2)[nH]c1=O` are above 147 µM, 0.59 µM, 244, 147 µM and “inactive”.
For `Cc1c(CN2CCCc3ccccc32)nc(SCc2ccc(F)cc2)[nH]c1=O` the same measures were above 8.67 µM, above 8.67 µM, below 1, 8.67 µM and “inactive”.
On the same counts, the results for `N#Cc1ccc(CSc2nc(CN3CCCc4ccccc43)cc(=O)[nH]2)cc1` are above 86.8 µM, at least 43 µM, at most 2, 86.8 µM and “inactive”.
Take `O=C1Nc2ccc(Cl)cc2[C@@](C#CC2CC2)(C(F)(F)F)O1` [EFAVIRENZ]: the selectivity ratio in series [2] is above 1430. The half-maximal cytotoxic concentration (CC50) at 120 h in series [4] was above 6.34 µM.
